23 molecules from ChEMBL document CHEMBL1156219, “Discovery of novel N-acylsulfonamide analogs as potent and selective EP3 receptor antagonists” (Bioorg Med Chem Lett, 2010) can be followed below.

Where only a bound is given, the exact number is not on record here.

The target in test [1] is T1, Prostaglandin E2 receptor EP3 subtype (Mus musculus, UniProt P30557).
T1 sequence (P30557 whole entry): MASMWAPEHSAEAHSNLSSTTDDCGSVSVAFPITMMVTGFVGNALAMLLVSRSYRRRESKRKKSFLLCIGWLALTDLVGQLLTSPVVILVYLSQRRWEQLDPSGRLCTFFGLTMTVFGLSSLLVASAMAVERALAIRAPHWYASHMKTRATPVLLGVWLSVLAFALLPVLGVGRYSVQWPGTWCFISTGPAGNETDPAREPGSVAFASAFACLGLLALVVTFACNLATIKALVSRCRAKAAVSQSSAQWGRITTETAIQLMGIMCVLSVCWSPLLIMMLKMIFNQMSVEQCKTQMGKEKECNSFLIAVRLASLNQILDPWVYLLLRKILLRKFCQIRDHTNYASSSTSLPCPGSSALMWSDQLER
Nature of the test: Displacement of [3H]PGE2 from mouse EP3 receptor expressed in CHO cells after 60 mins by scintillation counter. Type of test: cell-based.

Test [2] concerns the target T1, Prostaglandin E2 receptor EP3 subtype. Nature of the test: Antagonist activity at mouse EP3 receptor expressed in CHO cells assessed as inhibition of PGE2-induced increase in intracellular calcium level after 1 hr by FDSS in presence of 1% bovine serum albumin. Type of test: functional, cell-based.
Test [3] has as its target T2, Prostaglandin E2 receptor EP1 subtype (Mus musculus, UniProt P35375).
T2 sequence (P35375 whole entry): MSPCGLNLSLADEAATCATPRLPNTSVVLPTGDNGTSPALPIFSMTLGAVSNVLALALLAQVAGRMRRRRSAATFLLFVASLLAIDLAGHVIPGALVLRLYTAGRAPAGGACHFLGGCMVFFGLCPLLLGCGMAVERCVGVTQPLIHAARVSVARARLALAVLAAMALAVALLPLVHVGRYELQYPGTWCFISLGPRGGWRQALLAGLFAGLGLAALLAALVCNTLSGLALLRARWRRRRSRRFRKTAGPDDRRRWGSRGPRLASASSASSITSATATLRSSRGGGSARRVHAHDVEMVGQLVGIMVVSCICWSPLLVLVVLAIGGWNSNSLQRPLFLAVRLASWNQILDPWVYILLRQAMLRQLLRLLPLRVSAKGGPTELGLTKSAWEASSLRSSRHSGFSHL
Kind of test: Displacement of [3H]PGE2 from mouse EP1 receptor expressed in CHO cells after 60 mins by scintillation counter. Type of test: cell-based. Background: In a radioligand displacement assay an active substance lowers the binding of a labelled ligand.

The target in test [4] is Prostaglandin E2 receptor EP4 subtype (Mus musculus, UniProt P32240). Nature of the test: Displacement of [3H]PGE2 from mouse EP4 receptor expressed in CHO cells after 60 mins by scintillation counter. Type of test: cell-based.
Chain of Prostaglandin E2 receptor EP4 subtype (P32240 whole entry): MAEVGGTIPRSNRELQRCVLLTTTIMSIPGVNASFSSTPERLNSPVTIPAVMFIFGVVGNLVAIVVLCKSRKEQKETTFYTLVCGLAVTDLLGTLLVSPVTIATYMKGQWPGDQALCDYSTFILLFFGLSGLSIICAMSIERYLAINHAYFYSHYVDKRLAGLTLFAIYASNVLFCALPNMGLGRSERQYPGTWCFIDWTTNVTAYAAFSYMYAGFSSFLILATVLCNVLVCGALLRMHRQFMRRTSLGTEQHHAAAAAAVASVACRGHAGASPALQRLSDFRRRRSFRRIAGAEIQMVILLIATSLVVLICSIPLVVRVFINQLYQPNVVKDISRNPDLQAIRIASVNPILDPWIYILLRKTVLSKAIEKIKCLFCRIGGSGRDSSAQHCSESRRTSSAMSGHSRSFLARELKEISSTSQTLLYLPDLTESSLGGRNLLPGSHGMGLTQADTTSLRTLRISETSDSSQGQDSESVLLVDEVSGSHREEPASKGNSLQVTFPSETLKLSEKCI
Test [5] relates to Rattus norvegicus. Kind of test: Inhibition of PGE2-induced uterine contraction in pregnant rat at 1 mg/kg, id. In kind it is functional. Particulars: route intraduodenal. In short, it runs like this: (§1)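 Pregnant rats received test agent intraduodenally (0.3 or 1 mg/kg tested). Uterine contraction was induced with PGE2 and suppression scored as % inhibition. Each value is the mean of two experiments.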

The target of test [6] is Prostaglandin E2 receptor EP2 subtype (Mus musculus, UniProt Q62053). Kind of test: Displacement of [3H]PGE2 from mouse EP2 receptor expressed in CHO cells after 60 mins by scintillation counter. In kind it is cell-based.
Chain of Prostaglandin E2 receptor EP2 subtype (Q62053 whole entry): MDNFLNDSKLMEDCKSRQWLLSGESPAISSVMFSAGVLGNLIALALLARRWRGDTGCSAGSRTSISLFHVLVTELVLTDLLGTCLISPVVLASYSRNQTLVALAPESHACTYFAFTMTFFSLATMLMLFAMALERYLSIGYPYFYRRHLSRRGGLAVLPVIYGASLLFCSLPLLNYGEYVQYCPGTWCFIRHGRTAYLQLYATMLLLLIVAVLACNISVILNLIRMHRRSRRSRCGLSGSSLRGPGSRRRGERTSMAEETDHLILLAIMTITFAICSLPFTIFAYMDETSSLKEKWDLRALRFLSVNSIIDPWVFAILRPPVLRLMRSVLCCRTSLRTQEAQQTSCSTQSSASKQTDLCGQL
The test system of test [7] is Rattus norvegicus. Kind of test: Inhibition of PGE2-induced uterine contraction in pregnant rat at 3 mg/kg, po after 4 hrs. Type of test: functional.
The test system of test [8] is Rattus norvegicus. Nature of the test: Inhibition of PGE2-induced uterine contraction in pregnant rat at 0.3 mg/kg, id. Type of test: functional. Particulars: route intraduodenal. In outline: as §1
The test system of test [9] is Rattus norvegicus. Nature of the test: Inhibition of PGE2-induced uterine contraction in id dosed pregnant rat. In kind it is functional, organism-based. In short, it runs like this: as §1

Turning to `N#Cc1cccc(S(=O)(=O)NC(=O)CCc2ccc(Cn3cccn3)cc2OCCc2ccc3ccccc3c2)c1`, the Ki – broadly, the dissociation constant of the complex between target and ligand, obtained from inhibition or displacement – in test [1] amounted to 0.065 nM. Further, the IC50 (commonly the concentration that gives 50% inhibition) in test [2] stood at 18 nM.

With `O=C(CCc1ccc(CN2CCOCC2)cc1OCCc1ccc2ccccc2c1)NS(=O)(=O)c1ccc(F)c(F)c1`, the Ki was 1.2 nM in test [1], 5000 nM in test [3], above 10000 nM in test [4] and above 10000 nM in [6]. For the same molecule, the IC50 in test [2] turned out to be 47 nM. Further, in the test with Rattus norvegicus [5], the inhibition in vivo – broadly, the percentage by which the read-out fell short of the control – at 1 mg/kg was 35%.

As to `Cc1cn(Cc2ccc(Cl)cc2Cl)c2c(/C=C/C(=O)NS(=O)(=O)c3cc(Cl)c(Cl)s3)cc(F)cc12`, the inhibition in vivo at 3 mg/kg with Rattus norvegicus [7] came to 70%.

As for `CS(=O)(=O)NC(=O)CCc1ccc(Cn2cccn2)cc1OCCc1ccc2ccccc2c1`, the Ki in [1] stood at 22 nM. The IC50 in test [2] is above 10000 nM.

In test [1], `O=C(CCc1ccc(Cn2cccn2)cc1OCCc1ccc2ccccc2c1)NS(=O)(=O)c1ccc(Cl)c(Cl)c1` showed a Ki of 0.45 nM. In test [2], the IC50 is 7.8 nM.

As for `CN(C)Cc1ccc(CCC(=O)NS(=O)(=O)c2ccc(F)c(F)c2)c(OCCc2ccc3ccccc3c2)c1`, the inhibition constant Ki in test [1] was 8.2 nM; in test [3], above 10000 nM; in test [4], above 10000 nM; in [6], above 10000 nM. Moreover, the IC50 in test [2] stood at 24 nM. Moreover, the inhibition in vivo at 1 mg/kg in the test on Rattus norvegicus [5] stood at 32%.

As to `O=C(CCc1ccc(Cn2cccn2)cc1OCCc1ccccc1)NS(=O)(=O)c1ccc(F)c(F)c1`, the Ki in test [1] was 0.2 nM; in [3] it was 1300 nM; in [4] it was 2500 nM; in [6], above 10000 nM. In the test with Rattus norvegicus [8], this molecule registered an inhibition in vivo at 0.3 mg/kg of 29%. Besides, the IC50 in [2] came to 59 nM. Further, the inhibition in vivo at 1 mg/kg in the test on Rattus norvegicus [5] came out at 51%.

For `O=C(NS(=O)(=O)CCc1ccc(Cn2cccn2)cc1OCCc1ccc2ccccc2c1)c1ccccc1`, in test [1], the Ki was 140 nM. Further, the IC50 in [2] was above 10000 nM.

For the molecule `O=C(CCc1ccc(Cn2cccn2)cc1OCCc1cccc(N2CCOCC2)c1)NS(=O)(=O)c1ccc(F)c(F)c1`, the Ki in [1] was 0.54 nM; in test [3] it was 560 nM; in test [4], 3700 nM; in [6], above 10000 nM. Also, in [2], the IC50 came to 6.4 nM. Further, at 1 mg/kg the inhibition in vivo in the test with Rattus norvegicus [5] was 33%.

The molecule `O=C(CCc1ccc(Cn2cccn2)cc1OCCc1ccc2ccccc2c1)NS(=O)(=O)c1ccc(F)c(Cl)c1` gave a Ki in test [1] of 0.22 nM. Further, in test [2], the IC50 amounted to 5.5 nM.

With `O=C(CCc1ccc(COc2cccnc2)cc1OCCc1ccc2ccccc2c1)NS(=O)(=O)c1ccc(F)c(F)c1`, the Ki in test [1] is 0.16 nM; in test [3], 1700 nM; in test [4], 710 nM; in [6], above 10000 nM. Besides, 0.3 mg/kg produced 44% inhibition in vivo in the test on Rattus norvegicus [8]. Moreover, the IC50 in test [2] was determined as 0.4 nM. This molecule yielded an inhibition in vivo at 1 mg/kg with Rattus norvegicus [5] of 71%.

As for `Cc1ccc(S(=O)(=O)NC(=O)CCc2ccc(Cn3cccn3)cc2OCCc2ccc3ccccc3c2)cc1Cl`, the Ki in test [1] worked out at 0.43 nM. In addition, the IC50 in test [2] amounted to 10 nM.

With `O=C(CCc1ccc(Cn2cccn2)cc1OCCc1ccc2ccccc2c1)NS(=O)(=O)c1ccc(F)c(F)c1`, the Ki in test [1] is 0.086 nM; in [3], 2100 nM; in [4], 2400 nM; in test [6], above 10000 nM. The same molecule registered an inhibition in vivo at 0.3 mg/kg in the test with Rattus norvegicus [8] of 43%. Also, the inhibition result in the test with Rattus norvegicus [9] is “Dose-dependent effect”. Moreover, the IC50 in [2] stood at 1.2 nM. Besides, the inhibition in vivo at 1 mg/kg in the test with Rattus norvegicus [5] was determined as 76%.

Regarding `Cc1ccc(S(=O)(=O)NC(=O)CCc2ccc(Cn3cccn3)cc2OCCc2ccc3ccccc3c2)o1`, in [1], the Ki worked out at 0.58 nM. Further, the IC50 in test [2] worked out at 88 nM.

In the case of `O=C(O)CCc1ccc(Cn2cccn2)cc1OCCc1ccc2ccccc2c1`, the Ki in test [1] worked out at 21 nM.

Take `O=C(CCc1ccc(Cn2cccn2)cc1OCCOc1ccccc1)NS(=O)(=O)c1ccc(F)c(F)c1`: the Ki in [1] was 0.27 nM; in [3] it was 2800 nM; in test [4], above 10000 nM; in [6], above 10000 nM. Moreover, the IC50 in test [2] worked out at 51 nM. Moreover, testing at 1 mg/kg in the test on Rattus norvegicus [5] gave an inhibition in vivo of 28%.

Regarding `CN(CCOc1cc(Cn2cccn2)ccc1CCC(=O)NS(=O)(=O)c1ccc(F)c(F)c1)c1ccccc1`, the Ki in test [1] was 0.12 nM; in [3], 260 nM; in [4], 3500 nM; in [6] it was above 10000 nM. In addition, the IC50 in test [2] was 3.8 nM. Further, at 1 mg/kg the inhibition in vivo with Rattus norvegicus [5] was 50%.

Turning to `Cc1csc(S(=O)(=O)NC(=O)CCc2ccc(Cn3cccn3)cc2OCCc2ccc3ccccc3c2)n1`, affinity in [1] was put at a Ki of 0.35 nM. Besides, the IC50 in [2] was 110 nM.

Regarding `O=C(CCc1ccc(Cn2cccn2)cc1OCCc1ccc2ccccc2c1)NS(=O)(=O)c1ccccc1`, the Ki in test [1] was determined as 0.5 nM. Besides, the IC50 in [2] is 140 nM.

For the molecule `O=C(CCc1ccc(Cn2cccn2)cc1OCCc1ccc2ccccc2c1)NS(=O)(=O)c1cccnc1`, in test [1], affinity was put at a Ki of 1 nM. In [2], the IC50 was found to be 150 nM.

Turning to `N#Cc1cccc(OCc2ccc(CCC(=O)NS(=O)(=O)c3ccc(F)c(F)c3)c(OCCc3ccc4ccccc4c3)c2)c1`, the Ki in test [1] was 0.51 nM; in test [3], above 10000 nM; in test [4], 2300 nM; in [6], above 10000 nM. The molecule further came in with an inhibition in vivo at 0.3 mg/kg in the test on Rattus norvegicus [8] of 50%. The same molecule gave an inhibition in vivo at 3 mg/kg with Rattus norvegicus [7] of 66%. Also, the half-maximal inhibitory concentration (IC50) in test [2] was determined as 24 nM. In the test on Rattus norvegicus [5], this molecule returned an inhibition in vivo at 1 mg/kg of 92%.

`O=C(NCc1ccc(Cn2cccn2)cc1OCCc1ccc2ccccc2c1)NS(=O)(=O)c1ccccc1` gave a Ki in test [1] of 15 nM. Besides, the IC50 in test [2] is 820 nM.

Molecule `O=C(CCc1ccc(Cn2cccn2)cc1OCCc1ccc2ccccc2c1)NS(=O)(=O)c1ccccn1` came in with a Ki in [1] of 1.6 nM. In addition, in test [2], the half-maximal inhibitory concentration (IC50) turned out to be 190 nM.
